Hits are enriched below; roughly 2.5% of the tested compounds scored in any of these assays.
NSD2 HMT inh: NSD2 histone methyltransferase inhibitors, primary screen, biochemical, AlphaScreen, single concentration, set 2; AID 743445, 2014; Histone-lysine N-methyltransferase NSD2 (Homo sapiens), O96028; inhibition, % at 12.5 µM; NSD2 peptide methylation, 120 min; 0.54% of 310,000 active
dFosB act: activators of delta FosB homodimer, primary screen, biochemical, fluorescence polarization, TAMRA-CDK5 oligo, single point. Protein FosB (Mus musculus), P13346. purified delta FosB; percent of positive-control signal above neutral wells. activation, % at 25 µM. 0.99% of 340,000 active;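 active = mean activation above about 17%, with every replicate also reaching it, limit read from the data, passing the limit was not always enough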
DYRK1A inh: rat Dyrk1A kinase inhibitors, primary screen, biochemical, single point, plate reader. ADP-Glo luminescence, NFATc1 peptide. inhibition, % at 12.5 µM. 0.43% of 310,000 active;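 note: plate controls were vehicle with enzyme for no effect and no enzyme for full effect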
CDK5 p35 inh: inhibitors of human CDK5/p35 kinase, primary screen, biochemical, single concentration. Recombinant CDK5/p35, ADP-Glo luminescence, 60 min. inhibition, % at 10 µM. 0.01% of 330,000 active. AID 488839, 2010;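 active = highest replicate inhibition of at least 50% and at least 75% of replicates reaching 50%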;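 note: plate controls were DMSO neutral control for no effect and GW8510 at 10 µM for full effect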
Target sequence (Q00535 whole entry, looked up): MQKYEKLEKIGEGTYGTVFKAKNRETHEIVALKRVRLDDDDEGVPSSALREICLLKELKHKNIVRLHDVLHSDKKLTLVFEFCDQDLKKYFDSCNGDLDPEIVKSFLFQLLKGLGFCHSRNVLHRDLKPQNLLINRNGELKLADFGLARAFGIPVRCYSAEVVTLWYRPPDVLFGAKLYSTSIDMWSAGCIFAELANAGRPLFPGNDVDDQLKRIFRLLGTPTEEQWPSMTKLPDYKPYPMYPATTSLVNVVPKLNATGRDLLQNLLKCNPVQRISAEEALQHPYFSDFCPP
Target sequence (Q15078 whole entry, looked up): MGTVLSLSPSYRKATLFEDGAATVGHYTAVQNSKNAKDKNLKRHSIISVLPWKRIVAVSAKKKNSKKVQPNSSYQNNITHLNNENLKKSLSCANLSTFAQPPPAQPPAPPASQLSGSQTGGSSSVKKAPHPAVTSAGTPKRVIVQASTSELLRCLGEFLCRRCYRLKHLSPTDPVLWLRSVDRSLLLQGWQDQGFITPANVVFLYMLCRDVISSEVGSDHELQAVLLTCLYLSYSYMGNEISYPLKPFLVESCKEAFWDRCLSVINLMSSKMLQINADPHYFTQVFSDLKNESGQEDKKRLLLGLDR
SR-BI uptake up: activators of SR-BI mediated DiI-HDL uptake, primary screen, ldlA[mSR-BI] CHO cells, DiI fluorescence | 3 h; 100 = double the neutral-control signal | activation, % at 12.5 µM | 0.096% of 320,000 active | AID 504775, 2011;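 active = mean replicate activation of at least 60% and every replicate at or above 60%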;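 note: 0% = median plate neutral-control signal and 100% = twice that signal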
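Test system: SR-BI-overexpressing, LDLR-lacking CHO cells; Medium: Ham's F12 with 0.5% BSA, HEPES 25 mM, pH 7.4; Schedule: 3 h, 37 °C; Technique: bottom-read fluorescence, 550/595 nm.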
SR-BI HDL uptake: inhibitors of SR-BI mediated HDL lipid uptake, primary screen, ldlA[mSR-BI] cells, fluorescence, single point. 0.96% of 320,000 active. Scavenger receptor class B member 1 (Mus musculus), Q61009. AID 488896, 2010. inhibition, % at 12.5 µM. ldlA[mSR-BI] CHO cells, DiI-HDL uptake fluorescence, 3 h;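 active = mean replicate inhibition of at least 70% and a set share of replicates each scoring 70 or more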;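 note: 0% = median of neutral control wells and 100% = median of positive control wells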
AlphaScreen art: AlphaScreen signal interference with preloaded methylated product, dose response, artefact control for NSD2 inhibitor project, biochemical, cherry-picked samples. shares compounds with NSD2 HMT inh. AID 1053174, 2014. AC35, µM (highest dose often 10 µM), inactives show top-dose activity change, negative = signal loss. 9.4% of 1,500 active. AlphaScreen artifact counterscreen, preloaded methylated H4 peptide; call rule not given here
* marks the source's active call; other numbers are inactive results; nt = no result shown. Cut-off read from the data, not from the text of the source, unless noted: active = inhibition above about 50%; inactive = the rest.

SMILES | NSD2 HMT inh | dFosB act | DYRK1A inh | CDK5 p35 inh | SR-BI uptake up | SR-BI HDL uptake | AlphaScreen art
CCOc1ccc(NC(=O)CSc2nc3ccccc3c(=O)n2CCCC(=O)N2CCCC2)cc1 | 118* | -1 | -3 | 2 | 1 | -1 | 3%
CC[n+]1c(/C=C/c2c[nH]c3ccccc23)ccc2cc(C)ccc21 | 108* | 12 | 11 | 3 | -53 | 53 | -15%
O=C(Cn1cnc2ccccc2c1=O)NCCC(=O)Nc1ccccc1C(F)(F)F | 0 | 4 | -1 | 1 | 3 | -3 | nt
COc1cccc(CN(CC(=O)NC2CCCC2)C(=O)c2csnn2)c1 | -1 | 5 | -4 | 0 | 2 | -2 | nt
CCC1CC(CSc2ncn[nH]2)OC1=O (stereo unspecified) | 56* | -1 | 2 | 1 | -5 | 5 | -2%
CCCCn1nnc(NC(=O)c2ccco2)n1 | 123* | -2 | -3 | 0 | 11 | -11 | 3%
O=C(COC(=O)c1cc([N+](=O)[O-])ccc1N1CCCC1)Nc1ccccc1OC(F)F | 4 | -3 | -1 | -2 | -67 | 67 | nt
CCCc1cc(=O)n(-c2nc3ccccc3s2)[nH]1 | 79* | -4 | 5 | 1 | 6 | -6 | 1%
COc1cc2c(C#N)c(N3CCN(C)CC3)nc(N)c2c(N)n1 | 24 | 15 | 6 | 3 | -3 | 3 | nt
O=C(CSc1cn(CCNC(=O)c2cccs2)c2ccccc12)NC1CCCCC1 | nt | 3 | 10 | -1 | -23 | 23 | nt
COc1cc(/C=C(\C#N)c2nc3ccc(C)cc3[nH]2)cc([N+](=O)[O-])c1O | 61* | -28 | 11 | 1 | -2 | 2 | -17%
NC1=C(Br)C(=O)c2ncccc2C1=O | 101* | -3 | 19 | 0 | 5 | -5 | 5%
Oc1ccc(CNc2ccc(C(F)(F)F)cc2F)c2cccnc12 | 0 | nt | nt | nt | nt | nt | nt
O=C(NCCCn1ccnc1)C1CCN(S(=O)(=O)c2ccc(F)cc2)CC1 | 57* | -3 | 2 | 1 | nt | nt | -2%
CSC1=NSC2=NC(=O)/C(=C/c3coc4ccccc4c3=O)C(=N)N12 | 75* | -14 | 6 | 2 | 6 | -6 | 0%
Cc1ccc(-c2nc(SCC(=O)c3c(N)n(C4CC4)c(=O)[nH]c3=O)n[nH]2)cc1 | -6 | 1 | nt | -2 | -7 | 7 | nt
CCc1ccc2cccc3c2c1N=CN3C | 112* | -2 | -119 | 0 | 10 | -10 | 0%
COc1cccc(C2c3c(oc4ccccc4c3=O)C(=O)N2CCCN(C)C)c1OC (stereo unspecified) | 60* | -6 | 3 | -1 | -5 | 5 | 0%
COc1cccc(CNC(=O)CSc2nnc3c(n2)[nH]c2ccccc23)c1 | 56* | 3 | 0 | 2 | 2 | -2 | 3%
Cc1c(C(=O)N2CCCCC2)c(S(=O)(=O)N2c3ccccc3CC2C)c(C)n1C (stereo unspecified) | -2 | -5 | -5 | 2 | -2 | 2 | nt
O=C1NN(c2ccc(Cl)cc2)C(=O)/C1=C\c1ccc(-c2cccc(C(=O)O)c2)o1 | 54* | -22 | 4 | -7 | 1 | -1 | -12%
O=C(NNC(=O)c1cccc(S(=O)(=O)N2CCc3ccccc32)c1)c1ccccc1 | -3 | -5 | nt | 1 | -23 | 23 | nt
COc1ccc(-n2nnnc2-c2cnc(N3CCCC3)nc2C(F)(F)F)cc1 | 52* | -17 | 3 | 0 | -22 | 22 | 2%
NS(=O)(=O)c1ccc(NC2=CC(=O)C(=O)c3ccccc32)cc1 | 58* | -1 | 15 | 0 | 15 | -15 | -5%
CCN1CCN(Cc2nc(N)nc(Nc3ccc(C)c(C)c3)n2)CC1 | 95* | -4 | 2 | 0 | 22 | -22 | 4%
SMILES | NSD2 HMT inh | dFosB act | DYRK1A inh | CDK5 p35 inh | SR-BI uptake up | SR-BI HDL uptake | AlphaScreen art
O=C1CCN(S(=O)(=O)c2cc(C(F)(F)F)ccc2Cl)CC1 | 2 | -3 | nt | -1 | nt | -7 | nt
CCN(CC)S(=O)(=O)c1ccc(-c2cn3cc(Cl)ccc3n2)cc1 | 77* | -6 | -6 | 1 | -15 | 15 | 2%
COc1ccc(S(=O)(=O)N2CCOC2CNC(=O)C(=O)NCc2ccc(F)cc2)cc1OC (stereo unspecified) | -3 | -15 | -4 | -2 | 0 | 0 | nt
Cc1ccccc1OCC(=O)N/N=C/c1ccncc1 | 5 | 3 | 2 | -4 | 39 | -39 | nt
CN(C)c1cccc2c1C(=O)c1ccccc1C2=O | 60* | 1 | 22 | 3 | -35 | 35 | 2.2µM*
CCOc1cccc(-c2c(C(=O)N/N=C/c3sccc3C)nnn2-c2nonc2N)c1 | -2 | 5 | 27 | -1 | -66 | 66 | nt
O=C(NC1CC1)C1CC(=O)N(c2cccc(Cl)c2)C1 (stereo unspecified) | -3 | -3 | 3 | 0 | 5 | -5 | nt
COn1c(-c2ccccc2)nc2c1CCc1c-2no[n+]1[O-] | -4 | 5 | 0 | 0 | 5 | -5 | nt
CC(CS(=O)(=O)c1ccc2c(c1)NC(=O)CS2)C(=O)NCc1ccccc1Cl (stereo unspecified) | 55* | -10 | -5 | -1 | 5 | -5 | -4%
COc1cc(CC(=O)NCC2COc3ccccc3O2)cc(OC)c1OC (stereo unspecified) | 54* | -1 | -6 | 1 | -1 | 1 | -3%
O=C(CN1CCN(c2ccccc2F)CC1)c1ccc(O)c(O)c1 | 95* | -8 | 2 | 1 | 4 | -4 | -19%
Cc1ccccc1C(=O)Nc1nc(-c2cccnc2)cs1 | 4 | 8 | 8 | -2 | nt | nt | nt
CC1=C(C#N)c2nc(N)c(C#N)c(C)c2/C1=C\c1ccc(-c2ccccc2C(=O)O)o1 | 82* | -45 | 15 | 0 | -8 | 8 | -12%
O=C(CN1CCOCC1)N/N=C/c1c(O)ccc2ccccc12 | -2 | -4 | 35 | 2 | -25 | 25 | nt
CC[C@H](NC(=O)[C@@H](Cc1ccccc1)NC(=O)[C@H]1O[C@@H](n2ccc(=O)[nH]c2=O)[C@H](O)[C@@H]1O)c1ccccc1 | -1 | nt | nt | nt | nt | nt | nt
O=C(NC(=O)N1CCCCCC1)c1ccccc1 | 1 | -6 | 8 | 0 | 16 | -16 | nt
Cc1ccc(N2NC(=O)/C(=C/c3ccc(-c4ccc(Cl)c(C(=O)O)c4)o3)C2=O)cc1 | 20 | -11 | -1 | -3 | 0 | 0 | nt

Source: PubChem BioAssay (Broad Institute)
